Results as given in ChEMBL document CHEMBL1153263, “3-Acrylamide-4-aryloxyindoles: synthesis, biological evaluation and metabolic stability of potent and selective EP3 receptor antagonists” (Bioorg Med Chem Lett, 2009).

Columns and labels:
[1] = target: T1, Prostaglandin E2 receptor EP3 subtype (Homo sapiens, UniProt P43115); test: Displacement of [3H]PGE2 from human EP3 receptor at 20 uM in presence of normal buffer
T1 sequence (P43115 whole entry): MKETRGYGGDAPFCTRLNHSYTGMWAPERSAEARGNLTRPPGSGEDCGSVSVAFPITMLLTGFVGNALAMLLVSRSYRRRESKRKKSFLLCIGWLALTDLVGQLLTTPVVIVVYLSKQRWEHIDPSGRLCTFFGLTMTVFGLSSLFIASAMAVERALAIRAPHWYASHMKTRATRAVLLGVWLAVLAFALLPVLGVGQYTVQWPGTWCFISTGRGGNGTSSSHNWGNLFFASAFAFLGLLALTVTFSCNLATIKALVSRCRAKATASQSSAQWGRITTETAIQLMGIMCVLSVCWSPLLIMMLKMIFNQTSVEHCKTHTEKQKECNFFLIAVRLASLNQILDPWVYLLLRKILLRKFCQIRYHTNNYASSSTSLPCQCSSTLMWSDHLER

[2] = target: T1, Prostaglandin E2 receptor EP3 subtype; test: Displacement of [3H]PGE2 from human EP3 receptor at 20 uM in presence of 10% human serum
[3] = target: T2, Prostaglandin E2 receptor EP3 subtype (Homo sapiens) (UniProt P43115); test: Ratio IC50 for human EP3 receptor in presence of human serum to IC50 for human EP3 in absence of human serum
T2 sequence (whole entry): T1 sequence (P43115 whole entry)

[4] = target: Prostaglandin E2 receptor EP2 subtype (Homo sapiens, UniProt P43116); test: Displacement of radioligand from EP2 receptor
[5] = target: Prostaglandin E2 receptor EP4 subtype (Homo sapiens, UniProt P35408); test: Displacement of radioligand from EP4 receptor
Prostacyclin receptor = Prostacyclin receptor (Homo sapiens, UniProt P43119); test: Displacement of radioligand from IP receptor
[6] = target: Prostaglandin F2-alpha receptor (Homo sapiens, UniProt P43088); test: Displacement of radioligand from FP receptor
[7] = Metabolic stability in human liver microsome assessed as compound remaining at 5 uM after 30 mins; format: ADME; details: liver microsomes, read-out: Stability
How it was run: (§1)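 Liver microsomes at 0.8 mg/mL protein incubated with compound at 5 µM. Percent parent remaining after 30 min measured by LC–MS/MS.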

[8] = Metabolic stability in rat liver microsome assessed as compound remaining at 5 uM after 30 mins; format: ADME; details: liver microsomes, read-out: Stability; how it was run: as §1
[9] = Metabolic stability in mouse liver microsome assessed as compound remaining at 5 uM after 30 mins; format: ADME; details: liver microsomes, read-out: Stability; how it was run: as §1
[10] = Metabolic stability in dog liver microsome assessed as compound remaining at 5 uM after 30 mins; format: ADME, Canis lupus familiaris; details: liver microsomes, read-out: Stability; how it was run: as §1
[11] = Metabolic stability in monkey liver microsome assessed as compound remaining at 5 uM after 30 mins; format: ADME, Macaca mulatta; details: rhesus monkey, liver microsomes; read-out: Stability; how it was run: as §1
[12] = Antiplatelet activity against rat platelet assessed as platelet aggregation; format: functional, cell-based
Mus musculus = test: Plasma concentration in NMRI mouse at 2 mg/kg, iv; format: ADME, organism-based; design: dose 2 mg/kg, route intravenous; details: in vivo
How it was run: (§2)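 Mouse iv exposure screen. Plasma and brain concentrations sampled 15 min after dosing.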

Brain = test: Brain concentration in NMRI mouse at 2 mg/kg, iv; format: ADME, organism-based; design: dose 2 mg/kg, route intravenous; details: in vivo; how it was run: as §2
[13] = target: T3, Prostaglandin E2 receptor EP1 subtype (Homo sapiens, UniProt P34995); test: Displacement of radioligand from EP1 receptor
T3 sequence (P34995 whole entry): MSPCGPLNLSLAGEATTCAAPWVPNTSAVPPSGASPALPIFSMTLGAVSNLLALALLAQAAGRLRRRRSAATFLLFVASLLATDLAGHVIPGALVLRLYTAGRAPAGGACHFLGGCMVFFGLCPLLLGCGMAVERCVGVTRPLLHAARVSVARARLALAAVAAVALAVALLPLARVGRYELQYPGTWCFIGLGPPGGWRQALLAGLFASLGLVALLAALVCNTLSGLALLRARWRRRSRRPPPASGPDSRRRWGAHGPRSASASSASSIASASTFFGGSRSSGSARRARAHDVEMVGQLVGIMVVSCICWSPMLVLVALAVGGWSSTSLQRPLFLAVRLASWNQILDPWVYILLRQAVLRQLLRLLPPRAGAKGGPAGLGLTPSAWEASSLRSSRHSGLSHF

[14] = target: T1, Prostaglandin E2 receptor EP3 subtype; test: Antagonist activity at human EP3-2 receptor expressed in CHOK1 cells; format: functional, cell-based, CHO-K1
How it was run: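 Stably transfected CHO-K1 cells expressing hEP3II, plated at 10⁵ cells/well and cultured overnight at 37 °C, 5% CO2. Washed with PBS, pre-incubated 30 min at 37 °C in serum-free medium with 1 mM IBMX. Stimulated with PGE2 (5×10⁻⁹ M) plus forskolin (5×10⁻⁶ M) ± compound (10⁻⁴–10⁻¹³ M) for 10 min at 37 °C. cAMP measured by EIA; EC50 from sigmoid non-linear regression.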

[15] = Antiplatelet activity against human platelet assessed as platelet aggregation; format: functional, cell-based

Prostaglandin E2 receptor EP4 subtype, sequence (P35408 whole entry): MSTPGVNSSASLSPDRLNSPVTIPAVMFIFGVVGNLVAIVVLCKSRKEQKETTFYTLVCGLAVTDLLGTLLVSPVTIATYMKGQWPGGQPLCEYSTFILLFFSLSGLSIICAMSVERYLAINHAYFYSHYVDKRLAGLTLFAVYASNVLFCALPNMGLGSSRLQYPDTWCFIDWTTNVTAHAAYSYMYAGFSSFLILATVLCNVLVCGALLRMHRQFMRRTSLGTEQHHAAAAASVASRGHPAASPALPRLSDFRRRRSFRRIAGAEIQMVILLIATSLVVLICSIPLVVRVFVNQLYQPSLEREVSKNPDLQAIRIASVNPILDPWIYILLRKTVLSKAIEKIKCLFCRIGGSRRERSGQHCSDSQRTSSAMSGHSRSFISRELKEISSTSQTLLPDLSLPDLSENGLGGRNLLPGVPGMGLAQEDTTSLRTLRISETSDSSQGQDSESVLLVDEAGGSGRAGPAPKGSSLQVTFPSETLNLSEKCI
Prostaglandin E2 receptor EP2 subtype, sequence (P43116 whole entry): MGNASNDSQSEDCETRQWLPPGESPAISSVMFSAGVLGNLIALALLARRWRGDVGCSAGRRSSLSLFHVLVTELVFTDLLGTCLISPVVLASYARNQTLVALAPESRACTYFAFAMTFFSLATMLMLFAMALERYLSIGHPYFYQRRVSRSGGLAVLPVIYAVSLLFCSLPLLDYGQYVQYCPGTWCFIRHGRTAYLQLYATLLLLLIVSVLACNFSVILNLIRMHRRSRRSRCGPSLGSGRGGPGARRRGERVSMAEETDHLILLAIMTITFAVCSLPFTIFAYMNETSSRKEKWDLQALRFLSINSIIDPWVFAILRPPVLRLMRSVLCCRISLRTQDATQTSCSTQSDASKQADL
Prostaglandin F2-alpha receptor, sequence (P43088 whole entry): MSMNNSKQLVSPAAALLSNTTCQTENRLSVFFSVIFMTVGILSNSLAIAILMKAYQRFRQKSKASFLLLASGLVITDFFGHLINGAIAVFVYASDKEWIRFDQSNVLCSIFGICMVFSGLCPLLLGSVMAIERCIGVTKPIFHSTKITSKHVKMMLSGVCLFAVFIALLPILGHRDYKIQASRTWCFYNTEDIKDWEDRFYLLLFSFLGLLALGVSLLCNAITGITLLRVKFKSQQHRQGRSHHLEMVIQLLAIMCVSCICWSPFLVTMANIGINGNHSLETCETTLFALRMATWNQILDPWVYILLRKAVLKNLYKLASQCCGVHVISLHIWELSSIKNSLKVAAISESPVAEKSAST
Prostacyclin receptor, sequence (P43119 whole entry): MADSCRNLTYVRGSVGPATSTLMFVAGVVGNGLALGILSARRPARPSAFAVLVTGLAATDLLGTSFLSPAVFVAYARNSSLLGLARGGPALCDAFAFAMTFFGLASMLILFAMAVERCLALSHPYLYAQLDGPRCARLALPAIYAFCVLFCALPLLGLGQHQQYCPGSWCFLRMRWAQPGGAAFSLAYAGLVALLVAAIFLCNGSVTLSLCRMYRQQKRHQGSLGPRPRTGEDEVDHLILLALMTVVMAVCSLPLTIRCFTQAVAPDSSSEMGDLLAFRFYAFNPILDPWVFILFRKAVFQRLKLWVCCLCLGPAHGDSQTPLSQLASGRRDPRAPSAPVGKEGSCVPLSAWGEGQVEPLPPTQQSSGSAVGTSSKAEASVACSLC

IC50 [1] | IC50 [2] | Ratio IC50 [3] | IC50 [4] | IC50 [5] | IC50 (Prostacyclin receptor) | IC50 [6] | remaining at 0.5 h, 5 µM [7] | remaining at 0.5 h, 5 µM [8] | remaining at 0.5 h, 5 µM [9] | remaining at 0.5 h, 5 µM [10] | remaining at 0.5 h, 5 µM [11] | EC50 [12] | Cp (Mus musculus) | Drug uptake (Brain) | IC50 [13] | EC50 [14] | EC50 [15] | Structure (SMILES)
0.0074 µM | 0.0159 µM | 2.1 | 12.5 µM | 12.5 µM | 1.88 µM | 3.59 µM | 63.6% | 24.6% | 62% | 69.7% | 59% | 0.0128 µM | 3420 ng/mL | 55.7 ng/mL | 1.42 µM |  |  | Cn1cc(/C=C/C(=O)NS(=O)(=O)c2ccc(F)c(F)c2)c2c(Oc3ccc4ccccc4c3)cccc21
0.0118 µM | 0.0237 µM | 2 | 9.6 µM | 14.6 µM |  | 1.97 µM | 74.7% | 30.6% | 69% | 104% | 53.8% |  |  |  | 3.86 µM | 0.0261 µM |  | Cn1cc(/C=C/C(=O)NS(=O)(=O)c2ccc(F)c(F)c2)c2c(Oc3ccc(Cl)cc3Cl)cccc21
0.0092 µM | 0.028 µM | 3.1 |  |  |  |  | 91.2% | 32% |  | 90.4% |  | 0.0116 µM | 1518 ng/mL | 29.1 ng/mL |  |  | 0.0081 µM | Cn1cc(/C=C/C(=O)NS(=O)(=O)c2cc(F)c(F)cc2F)c2c(Oc3ccc4ccccc4c3)cccc21
